Results published in ChEMBL document CHEMBL3272033, “Physicochemical and pharmacological studies of some 8-substituted decahydroisoquinolines” (J Med Chem, 1976).

Tests used:
[1] = Effect on transmembrane action potential in dog purkinje cells assessed as change in amplitude at 10 mg/l after 20 mins in presence of 5.4 mM/l K+ relative to control; format: functional, Canis lupus familiaris
In short: (§1)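 Purkinje false tendons with attached myocardium came from adult dogs (10–15 kg) anesthetized with pentobarbital 30 mg/kg iv. Tissue was bathed in Tyrode (KCl 2.7 or 5.4 mM) gassed with 95% O2-5% CO2 at 37 °C and impaled with glass microelectrodes. Compound was given as a bolus to the final bath concentration, with records at 2–20 min. Two preparations per compound; % change from control at 20 min.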

[2] = Effect on transmembrane action potential in dog purkinje cells assessed as change in amplitude at 40 mg/l after 20 mins in presence of 5.4 mM/l K+ relative to control; format: functional, Canis lupus familiaris; in short: as §1
[3] = Effect on transmembrane action potential in dog purkinje cells assessed as change in amplitude at 50 mg/l after 20 mins in presence of 2.7 mM/l K+ relative to control; format: functional, Canis lupus familiaris; in short: as §1
[4] = Effect on transmembrane action potential in dog purkinje cells assessed as change in activation time at 10 mg/l after 20 mins in presence of 2.7 mM/l K+ relative to control; format: functional, Canis lupus familiaris
In short: (§2)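 Canine Purkinje false-tendon preparations from pentobarbital-anesthetized dogs, in oxygenated Tyrode at 37 °C with KCl 2.7 or 5.4 mM. Compound given by bolus to the final bath concentration. TMAP recorded by intracellular glass microelectrode before dosing and 2–20 min after. ARV of phase 0 (V/s) and activation time (ms) expressed as % change from control at 20 min. Two preparations per compound.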

[5] = Effect on transmembrane action potential in dog purkinje cells assessed as change in activation time at 10 mg/l after 20 mins in presence of 5.4 mM/l K+ relative to control; format: functional, Canis lupus familiaris; in short: as §2
[6] = tested on: Mus musculus; assay: Antiarrhythmic activity in ip dosed Swiss-Webster albino mouse assessed as prevention of chloroform-induced ventricular fibrillation; format: functional, Heart
[7] = species: Homo sapiens; assay: Drug absorption in buccal cavity in human at pH 5.50 after 5 mins by UV spectrometry; format: ADME, organism-based; details: in vivo, other, pH 5.5, 5 min
In short: (§3)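 3 mg compound in 25 ml buffer (0.1 M phosphate pH 5.50 or 7.50; tetraborate pH 9.30) swished in the mouth for 5 min, expelled, and combined with a 10 ml water rinse. Made up to 50 ml; aliquot basified to pH 10 and ether-extracted, then back-extracted into 0.1 N HCl. UV absorbance read at λmax against Beer's law plots; the unrecovered fraction is taken as % absorbed. One to three subjects.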

[8] = Effect on transmembrane action potential in dog purkinje cells assessed as average rising velocity at 20 mg/l after 20 mins in presence of 5.4 mM/l K+ relative to control; format: functional, Canis lupus familiaris; in short: as §2
[9] = Effect on transmembrane action potential in dog purkinje cells assessed as average rising velocity at 40 mg/l after 20 mins in presence of 5.4 mM/l K+ relative to control; format: functional, Canis lupus familiaris; in short: as §2
[10] = Effect on transmembrane action potential in dog purkinje cells assessed as average rising velocity at 10 mg/l after 20 mins in presence of 2.7 mM/l K+ relative to control; format: functional, Canis lupus familiaris; in short: as §2
[11] = Effect on transmembrane action potential in dog purkinje cells assessed as average rising velocity at 25 mg/l after 20 mins in presence of 2.7 mM/l K+ relative to control; format: functional, Canis lupus familiaris; in short: as §2
[12] = Effect on transmembrane action potential in dog purkinje cells assessed as change in amplitude at 10 mg/l after 20 mins in presence of 2.7 mM/l K+ relative to control; format: functional, Canis lupus familiaris; in short: as §1
[13] = tested on: Heart; assay: Antiarrhythmic activity in Hartley guinea pig atria assessed as change in maximum driving rate at 55.2 uM/l after 5 mins; format: functional, Cavia porcellus
In short: (§4)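 Spontaneously beating isolated atria held under initial tension; bath fluid changed every 10 min; stabilised about 1 h. Maximum driving rate found with 1-ms square pulses at 50% above threshold voltage, 10 s every 30 s; the frequency just before failure of following is the MDR. Control is the mean of two determinations. Spontaneous rate recorded by tachograph. Values are % change from control at peak response, generally 5–30 min.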

[14] = Effect on transmembrane action potential in dog purkinje cells assessed as change in activation time at 20 mg/l after 20 mins in presence of 5.4 mM/l K+ relative to control; format: functional, Canis lupus familiaris; in short: as §2
[15] = Effect on transmembrane action potential in dog purkinje cells assessed as change in activation time at 25 mg/l after 20 mins in presence of 2.7 mM/l K+ relative to control; format: functional, Canis lupus familiaris; in short: as §2
[16] = tested on: Mus musculus; assay: Toxicity in ip dosed Swiss-Webster albino mouse; format: organism-based; details: in vivo
[17] = Therapeutic index, ratio of LD50 for toxicity to ED50 for antiarrhythmic activity in ip dosed Swiss-Webster albino mouse; format: organism-based, Heart; details: in vivo, read-out: Ratio LD50/ED50
[18] = Effect on transmembrane action potential in dog purkinje cells assessed as average rising velocity at 50 mg/l after 20 mins in presence of 2.7 mM/l K+ relative to control; format: functional, Canis lupus familiaris; in short: as §2
[19] = Effect on transmembrane action potential in dog purkinje cells assessed as change in amplitude at 25 mg/l after 20 mins in presence of 2.7 mM/l K+ relative to control; format: functional, Canis lupus familiaris; in short: as §1
[20] = Effect on transmembrane action potential in dog purkinje cells assessed as change in activation time at 40 mg/l after 20 mins in presence of 5.4 mM/l K+ relative to control; format: functional, Canis lupus familiaris; in short: as §1
[21] = species: Homo sapiens; assay: Drug absorption in buccal cavity in human at pH 7.50 after 5 mins by UV spectrometry; format: ADME, organism-based; details: in vivo, other, pH 7.5, 5 min; in short: as §3
[22] = Effect on transmembrane action potential in dog purkinje cells assessed as change in activation time at 50 mg/l after 20 mins in presence of 2.7 mM/l K+ relative to control; format: functional, Canis lupus familiaris; in short: as §1
[23] = species: Homo sapiens; assay: Drug absorption in buccal cavity in human at pH 9.3 after 5 mins by UV spectrometry; format: ADME, organism-based; details: in vivo, other, pH 9.3, 5 min; in short: as §3
[24] = Dissociation constant, pKa of the compound in 0.01 M potassium hydrogen phthalate; format: physicochemical
In short: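 pKa by potentiometric titration with 0.01 M potassium hydrogen phthalate in a thermostated vessel, stirred, under nitrogen bubbling, using glass and calomel electrodes. pKa is the mean pH at half-neutralization from four titrations. Endpoints were taken from parallel tangents on either side of the inflection.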

[25] = tested on: Heart; assay: Antiarrhythmic activity in Hartley guinea pig atria assessed as change in spontaneous rate at 55.2 uM/l after 5 mins; format: functional, Cavia porcellus; in short: as §4
[26] = Effect on transmembrane action potential in dog purkinje cells assessed as average rising velocity at 10 mg/l after 20 mins in presence of 5.4 mM/l K+ relative to control; format: functional, Canis lupus familiaris; in short: as §2
[27] = Effect on transmembrane action potential in dog purkinje cells assessed as change in amplitude at 20 mg/l after 20 mins in presence of 5.4 mM/l K+ relative to control; format: functional, Canis lupus familiaris; in short: as §1
[28] = Effect on transmembrane action potential in dog purkinje cells assessed as change in amplitude at 30 mg/l after 20 mins in presence of 2.7 mM/l K+ relative to control; format: functional, Canis lupus familiaris; in short: as §1
[29] = tested on: Heart; assay: Antiarrhythmic activity in Hartley guinea pig atria assessed as change in spontaneous rate at 58.6 uM/l after 5 mins; format: functional, Cavia porcellus; in short: as §4
[30] = tested on: Heart; assay: Antiarrhythmic activity in Hartley guinea pig atria assessed as change in maximum driving rate at 58.6 uM/l after 5 mins; format: functional, Cavia porcellus; in short: as §4
[31] = Effect on transmembrane action potential in dog purkinje cells assessed as change in activation time at 30 mg/l after 20 mins in presence of 2.7 mM/l K+ relative to control; format: functional, Canis lupus familiaris; in short: as §2
[32] = Effect on transmembrane action potential in dog purkinje cells assessed as average rising velocity at 30 mg/l after 20 mins in presence of 2.7 mM/l K+ relative to control; format: functional, Canis lupus familiaris; in short: as §2
[33] = tested on: Homo sapiens; assay: Toxicity in human assessed as numbness at 5 x 10' -5 M administered topically to buccal cavity measured up to 15 to 20 mins; format: organism-based; details: in vivo, topical_or_ocular, 50 µM
[34] = Effect on transmembrane action potential in dog purkinje cells assessed as average rising velocity at 20 mg/l after 20 mins in presence of 2.7 mM/l K+ relative to control; format: functional, Canis lupus familiaris; in short: as §2
[35] = Effect on transmembrane action potential in dog purkinje cells assessed as change in activation time at 20 mg/l after 20 mins in presence of 2.7 mM/l K+ relative to control; format: functional, Canis lupus familiaris; in short: as §2
[36] = tested on: Heart; assay: Antiarrhythmic activity in Hartley guinea pig atria assessed as change in maximum driving rate at 55.0 uM/l after 5 mins; format: functional, Cavia porcellus; in short: as §4
[37] = Effect on transmembrane action potential in dog purkinje cells assessed as change in amplitude at 20 mg/l after 20 mins in presence of 2.7 mM/l K+ relative to control; format: functional, Canis lupus familiaris; in short: as §1
[38] = tested on: Heart; assay: Antiarrhythmic activity in Hartley guinea pig atria assessed as change in spontaneous rate at 55.0 uM/l after 5 mins; format: functional, Cavia porcellus; in short: as §4
[39] = tested on: Heart; assay: Antiarrhythmic activity in Hartley guinea pig atria assessed as change in spontaneous rate at 73.2 uM/l after 5 mins; format: functional, Cavia porcellus; in short: as §4
[40] = tested on: Heart; assay: Antiarrhythmic activity in Hartley guinea pig atria assessed as reversible decrease in maximum driving rate compound treated for 5 mins measured up to 2 hrs post washout; format: functional, tissue-based; details: Cavia porcellus
In short: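 After compound exposure the bath was washed out. Two MDR determinations were made every 15 min for up to 2 h to follow reversibility and recovery toward control. Bath fluid was changed every 10 min.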

[41] = tested on: Heart; assay: Antiarrhythmic activity in Hartley guinea pig atria assessed as change in maximum driving rate at 36.6 uM/l after 5 mins; format: functional, Cavia porcellus; in short: as §4
[42] = tested on: Heart; assay: Antiarrhythmic activity in Hartley guinea pig atria assessed as change in maximum driving rate at 73.2 uM/l after 5 mins; format: functional, Cavia porcellus; in short: as §4
[43] = tested on: Heart; assay: Antiarrhythmic activity in Hartley guinea pig atria assessed as change in spontaneous rate at 36.6 uM/l after 5 mins; format: functional, Cavia porcellus; in short: as §4

Compound | Activity [1] [%] | Activity [4] [%] | Activity [5] [%] | ED50 [6] [µmol/kg] | Drug absorption [7] [%] | Activity [8] [%] | Activity [10] [%] | Activity [12] [%] | Activity [14] [%] | LD50 [16] | selectivity ratio [17] | Drug absorption [21] [%] | Drug absorption [23] [%] | pKa [24] | Activity [26] [%] | Activity [27] [%] | Activity [33] | other results
COc1cc(C(=O)N[C@@H]2CCC[C@@H]3CCN(C)C[C@H]32)cc(OC)c1OC (mixture of isomers) | 0 | 2 | -4 | 124 | 5.5 | -29 | -9 | 0 | -1 | 835 | 6.7 | 18.1 | 31.1 | 8.75 | -24 | 0 |  | Activity [2]: -6%; Activity [3]: -8%; Activity [9]: -50%; Activity [11]: -19%; Activity [13]: -13.3%; Activity [15]: 23%; Activity [18]: -44%; Activity [19]: -2%; Activity [20]: -1%; Activity [22]: 105%; Activity [25]: -14.4%
CN1CC[C@H]2CCC[C@@H](NC(=O)c3ccc(Cl)c(Cl)c3)[C@@H]2C1 (mixture of isomers) | -11 |  | 18 | 104 | 20.5 | -58 |  |  | 42 | 1304 | 12.7 | 25.7 | 59.3 |  | -30 | -5 |  | Activity [28]: -23%; Activity [29]: -41.2%; Activity [30]: -45%; Activity [31]: 81%; Activity [32]: -72%
COc1cc(C(=O)O[C@@H]2CCC[C@@H]3CCN(C)C[C@H]32)cc(OC)c1OC (mixture of isomers) | -7 | 131 | 530 | 74 | 17.1 | -71 | -6 | -12 | 300 | 338 | 4.5 | 19.7 | 69.5 | 8.82 | -50 | -17 | Toxic | Activity [34]: -58%; Activity [35]: 389%; Activity [36]: -54.5%; Activity [37]: -15%; Activity [38]: -42.4%
CN1CC[C@H]2CCC[C@@H](OC(=O)c3ccccc3)[C@H]2C1 (relative stereo) |  |  |  | 245 | 29.7 |  |  |  |  | 900 | 3.7 | 46 | 81.8 | 9.05 |  |  | Toxic | Activity [39]: -57.8%; Activity [40]: Dose-dependent effect; Activity [41]: -24.5%; Activity [42]: -55.5%; Activity [43]: -23%
